Only some compounds are listed: those with a hit (about 2.3% of all), similar ones and a draw of the others.
TRPC4 PAM: TRPC4 (mouse) allosteric potentiation. B-score at 10 µM. hit rate 0.42% among 310,000. HEK293 TRPC4beta/mu-opioid, DAMGO EC20, Fluo-4 Ca2+ flux; hits give high values. Q9QUQ5;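 active means B-score of calcium response area above 5 SD of library B-scores, with initial fluorescence ratio within 5 SD of library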
TRPC4 block: TRPC4 (mouse) channel inhibition; hit rate 0.39% among 300,000; Q9QUQ5; HEK293 TRPC4beta/mu-opioid, DAMGO-evoked Fluo4 calcium flux; hits give low values; B-score at 10 µM;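 active means B-score over 3 SD under the library average, no early fluorescence shift, positive overall ratio signal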
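System: stable TRPC4beta/mu-opioid receptor HEK293 cells; Dosing: single-point compound dosing; Measured by: Fluo4 Ca2+ flux fluorescence; Read-out basis: per-well B score of integrated baseline-normalized Fluo4 ratio.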
TRPC6 activator: mouse TRPC6 channel activation. Q61143. HEK293-TRPC6 membrane potential dye fluorescence; hits give high values. B-score at 10 µM. hit rate 0.13% among 310,000. AID 2550;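 active means B-score of the integrated fluorescence ratio above library mean plus 3 SD, and starting fluorescence ratio within library mean plus 5 SD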;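 further: higher score means more depolarization so channel activation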
Target sequence (Q61143 whole entry, looked up): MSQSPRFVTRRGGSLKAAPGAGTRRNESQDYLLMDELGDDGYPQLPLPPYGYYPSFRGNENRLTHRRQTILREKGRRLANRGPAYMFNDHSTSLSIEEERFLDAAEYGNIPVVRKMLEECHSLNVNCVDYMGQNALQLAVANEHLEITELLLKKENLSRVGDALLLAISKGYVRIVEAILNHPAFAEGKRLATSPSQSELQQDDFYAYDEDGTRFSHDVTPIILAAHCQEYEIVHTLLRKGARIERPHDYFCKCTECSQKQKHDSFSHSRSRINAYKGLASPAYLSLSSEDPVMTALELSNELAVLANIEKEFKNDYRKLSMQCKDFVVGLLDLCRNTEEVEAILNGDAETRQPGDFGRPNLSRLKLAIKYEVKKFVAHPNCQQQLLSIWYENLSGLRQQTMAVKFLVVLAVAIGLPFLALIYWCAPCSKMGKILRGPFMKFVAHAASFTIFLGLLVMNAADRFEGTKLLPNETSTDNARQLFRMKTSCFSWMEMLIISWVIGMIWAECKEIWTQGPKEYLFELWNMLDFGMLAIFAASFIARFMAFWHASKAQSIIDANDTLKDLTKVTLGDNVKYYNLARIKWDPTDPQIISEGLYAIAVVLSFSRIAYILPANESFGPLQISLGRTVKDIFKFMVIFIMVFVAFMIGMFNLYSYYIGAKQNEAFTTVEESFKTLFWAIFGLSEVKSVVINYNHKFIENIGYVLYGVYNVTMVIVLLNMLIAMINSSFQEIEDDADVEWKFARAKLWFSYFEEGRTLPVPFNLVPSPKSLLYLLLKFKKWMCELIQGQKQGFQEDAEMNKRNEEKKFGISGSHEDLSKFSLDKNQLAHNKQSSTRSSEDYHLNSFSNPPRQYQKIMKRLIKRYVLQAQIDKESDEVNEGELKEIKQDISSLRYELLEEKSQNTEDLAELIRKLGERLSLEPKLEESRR
TRPC6 inhibitor: mouse TRPC6 channel inhibition. AID 2553. HEK293-TRPC6, membrane potential dye, ACh-evoked depolarization; hits give low values. B-score at 10 µM. hit rate 1.1% among 310,000;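 active means B-score under library mean minus 3 SD, initial fluorescence not abnormally high, positive integrated signal ratio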;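 further: B-score derived from integrated fluorescence ratio over the kinetic read; more negative B-score means stronger inhibition of depolarization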
TRPC4 agonist: TRPC4 (mouse) channel activation. Q9QUQ5. hit rate 0.49% among 310,000. B-score at 10 µM. HEK293 TRPC4beta/mu-opioid, Fluo4 calcium fluorescence; hits give high values;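 active means B-score above 5 SD of library B-scores, and initial fluorescence ratio not above library mean plus 5 SD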;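 further: positive B-score marks a calcium rise read as TRPC4 activation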
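Assay system: HEK293 cells stably co-expressing mouse TRPC4beta and mu-opioid receptor / Timing: Fluo4 dye loading 45 min at room temperature, 110 s recording / Signal: Fluo4 calcium-sensitive dye fluorescence, kinetic, 1 Hz baseline / Read-out: integrated baseline-normalised fluorescence ratio, converted to per-well B score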
Each line names hits and unclear results; the compound was inactive in the other large screens.

COc1ccc(S(=O)(=O)N2CCN(CC(=O)Nc3cc(C(F)(F)F)ccc3Cl)CC2)cc1	none
CCc1ccc(S(=O)(=O)/N=C2\C=C(Nc3ccc(O)cc3)C(=O)c3ccccc32)cc1	none
CCOC(=O)C1(Cc2ccc(Cl)cc2)CCN(Cc2cn(CC)nc2C)CC1	TRPC4 block -6, TRPC4 agonist 68
COc1cccc(CN2CCNC(=O)C2CC(=O)N(C)C2CCCCC2)c1OC (configuration not stated)	none
COc1ccc(N/C(C)=C2/C(=O)C(=O)N(CCO)C2c2ccc([N+](=O)[O-])cc2)cc1 (configuration not stated)	TRPC4 PAM 137
Cc1ccc(S(=O)(=O)N2CCN(C(=O)CCC(=O)NCc3cccc(C(F)(F)F)c3)CC2)cc1	none
CC(=O)Nc1ccc(CN2CCC(CO)(CCOc3ccccc3)CC2)cc1	none
C=CCN(C)CC/C=C1\c2ccccc2CSc2ccccc21	TRPC4 block -5
Cc1ccc(COn2c(-c3ccc(Cl)cc3Cl)nc3ncccc32)cc1	TRPC4 block -8, TRPC4 agonist 59
O=C(CCc1ccc(F)c(F)c1)NC1CCCN(Cc2ccc(Cl)cc2)C1 (configuration not stated)	TRPC4 agonist 53
Cc1nc2ccc(NC(=O)c3ccc(F)c(S(=O)(=O)N4CCOCC4)c3)cc2s1	none
O=C(CCn1c(=O)[nH]c2ccsc2c1=O)N1CCN(c2ccc([N+](=O)[O-])cc2)CC1	none
CCOc1ccc(CN2CCNC(=O)C2CC(=O)NCCc2ccccn2)cc1 (configuration not stated)	TRPC4 agonist 112
Cc1cc(N2CCCN(C)CC2)nc2cc(Cl)ccc12	TRPC4 PAM 13
CC1CC(C)CN(CCCNC(=O)Cn2cccc2C(=O)c2ccccc2)C1 (configuration not stated)	TRPC4 agonist 105
O=C(/C=C/c1ccccc1Cl)N(c1ccccn1)C1CCCCC1	TRPC4 PAM 16
Cc1ccc2nc(-c3ccccc3)cc(C(=O)N(C)CC(=O)Nc3ccccc3Br)c2c1	none
CCn1cnc2cc(NCc3ccc(C)cc3)ccc21	none
CN(C)c1ccc(/C=C/c2cccc[n+]2[O-])cc1	none
Cc1csc2ncnc(N3CCN(C(=S)Nc4ccc(C(F)(F)F)cc4)CC3)c12	none
CCN(C(=O)COC(=O)c1cc2c(s1)CCCCC2)C1CCS(=O)(=O)C1 (configuration not stated)	none
CSc1ccc2nnc(-c3cccc(F)c3)n2n1	TRPC4 PAM 21
Cc1ccc(CS(=O)(=O)CCC(=O)NCCC2=CCCCC2)cc1	TRPC4 PAM 17
Cc1c(C)c(C)c(C(=O)C2CCN(c3ccc([N+](=O)[O-])cn3)CC2)c(C)c1C	none
CN(C)CCOC(=O)c1sc2ccccc2c1Cl	TRPC4 agonist 92
Cc1ccc(-n2cc(CNC(C)c3cnn(C)c3C)c(-c3ccc(F)cc3)n2)cc1 (configuration not stated)	TRPC4 agonist 184
COC(=O)c1ccc(CN2CCCC(C(=O)Nc3ccc(-c4ccn[nH]4)cc3)C2)cc1 (configuration not stated)	TRPC4 agonist 50
CCOCCCNC(=O)c1c[nH]c2ccc(OCC)cc2c1=O	none
Cc1ccc(CSCC(=O)N2CCN(c3ccc(F)cc3)CC2)cc1	none
CN(CCc1ccccn1)C(=O)CC1C(=O)NCCN1Cc1ccccc1C(F)(F)F (configuration not stated)	TRPC4 agonist 131
Cc1cccc2cc(CN(Cc3nnnn3C3CCCC3)C3CCCCC3)c(=O)[nH]c12	none
Cc1ccccc1OCCNc1cc(N2CCNCC2)ccc1[N+](=O)[O-]	TRPC4 PAM 14, TRPC6 inhibitor -7.9
CC(=O)Nc1ccc(N(C(=O)CNC(=O)c2ccco2)C(C(=O)NCc2ccco2)c2ccccc2F)cc1 (configuration not stated)	none
CCOC(=O)c1sc2nc(CN3CCN(c4cccc(C(F)(F)F)c4)CC3)[nH]c(=O)c2c1C	none
CCN1CCN(C(=O)c2cc(-c3ccc(Cl)s3)nc3ccccc23)CC1	TRPC4 PAM 18
Cc1ccc(-c2cc(C(=O)N3CCC(C)CC3)c3ccccc3n2)cc1	TRPC4 PAM 12
Cc1nn(-c2ccccc2)c(Cl)c1CN(C(=O)CCl)c1cccc2ccccc12	TRPC4 block -7
COc1ccc(CC(=O)Nc2ccccc2N2CCCCC2)cc1OC	none
COc1ccc(N2CC(C(=O)N/N=C/c3cc([N+](=O)[O-])ccc3O)CC2=O)cc1 (configuration not stated)	none
CC(O)(C#CCN1CCOCC1)c1ccccc1 (configuration not stated)	none
CCCn1c(N2CCN(C(=O)/C=C/C(=O)O)CC2)nc2ccccc21	TRPC4 agonist 57
O=C(Cc1ccc(Br)cc1)Nc1ccccc1Sc1ccccc1	none
CCOc1ccccc1NC(=O)c1ccc(F)c(S(=O)(=O)N2CCC3(CC2)OCCO3)c1	none
Cc1nc(N2CCN(Cc3ccccc3)CC2)nc2c1CCC2	none
O=C1Nc2cc(C(=O)NCCCN3CCOCC3)ccc2S/C1=C/c1ccccc1F	TRPC4 block -6
Cc1cccc(-c2sc(Nc3ccccc3)n[n+]2-c2ccc(F)cc2)c1	none
CN(Cc1nc(-c2ccc(Cl)cc2)no1)C(=O)c1ccc2c(c1)OCO2	none
COc1ccc(CNCCc2ccc(Cl)cc2)cc1OCc1ccccc1	TRPC4 agonist 47
CCc1nc(SCC(=O)N2CCCc3ccccc32)c2oc3ccccc3c2n1	TRPC4 block -5
COc1ccc(C2CC(c3ccc(OC)cc3OC(C)=O)=NN2C(=O)c2ccccc2)cc1 (configuration not stated)	TRPC4 PAM 11
COc1ccc(-n2nc(C(=O)NCC(=O)NCCCN3CC(C)CC(C)C3)c3ccccc3c2=O)cc1 (configuration not stated)	none
c1csc(-c2nc(NCC3CCCO3)c3ccccc3n2)c1 (configuration not stated)	TRPC4 block -8
Cc1ccc(C2=NN(S(=O)(=O)c3ccccc3)C(c3ccccc3O)C2)cc1 (configuration not stated)	TRPC4 PAM 13
CCCCOc1ccc(CN2CCSCC2)cc1	none
Cc1ccnc(NC(=O)COC(=O)C23CC4CC(CC(C4)C2)C3)n1	TRPC4 PAM 35
COc1ccccc1N1CCN(C(c2cccs2)C(C)NC(=O)c2ccco2)CC1 (configuration not stated)	TRPC4 agonist 103
NS(=O)(=O)c1ccc(CCNC(=O)COC(=O)CCSc2ccc(Cl)cc2)cc1	none
CCCc1nnc(NC(=O)CCC(=O)N2CCN(Cc3cc(F)ccc3OC)CC2)s1	none
O=C(NCc1cccnc1)C1CCCN(Cc2cnn(-c3ccccc3)c2-n2cccc2)C1 (configuration not stated)	TRPC4 agonist 87
CCCc1nc2ccccc2n1CCOC	none
CC(C)(C)c1ccc(-c2nnc3sc(-c4ccccn4)nn23)cc1	TRPC4 PAM 85
O=Cc1cc(N=Nc2ccccc2Cl)ccc1O	TRPC4 block -7

High-throughput results (PubChem BioAssay)
